For data set [1] the following is noted: 2 mg oral midazolam dose; sample collection at 0.25 h; ref Winter et al. [2013]; cited from earlier work.
Data set [2] in a line: Plasma midazolam pharmacokinetics after 2 mg oral doses on day 1 and day 16. Particulars: for AUC(0-t) / AUC(0-inf) / Cmax / half-life: human, plasma; for AUC(0-inf): AUCinf; for half-life: t1/2, Group B (midazolam alone).
Data set [3] in a line: Safety: adverse event reports and clinical laboratory assessments. It counts as in vivo, human. The method in brief: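 Open-label parallel-group study in postmenopausal women with osteoporosis, randomised 2:1. […] Group B received midazolam only. Adverse events recorded at any time through day 47 follow-up. Clinical laboratory tests at screening (21 days pre-treatment) and day 17. All treated subjects analysed.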

Data set [4] relates to CYP3A4. Conditions: healthy volunteers; ref Gupta et al. [2012]; cited from earlier work.
Data set [5] is described as follows: Serum denosumab concentration by validated ELISA. It counts as in vivo, human. Conditions: day 16 (14 days after a 60 mg SC dose); Group A. In general terms: ELISA stands for enzyme-linked immunosorbent assay.
Data set [6] relates to RANKL. The experiment in a line: Serum C-telopeptide. It counts as in vivo, human. Conditions: Group A; denosumab 60 mg SC on day 2.
The conditions of data set [7]: 60 mg SC dose; ref Bekker et al. [2004]; cited from earlier work.
Data set [8] deals with CYP3A4. It counts as in vivo, human. Particulars: single 60 mg SC dose of denosumab; postmenopausal women with osteoporosis.
[9] abbreviates: Group A (midazolam + denosumab), N = 17.
The mark [10] stands for this setting: Group B (midazolam alone), period effect, n = 8.
The mark [11] stands for this setting: po, 2 mg, Group B (midazolam alone), day 1, 2 mg oral, mean (SD), N = 8.
Setting [12] is: po, 2 mg, Group B (midazolam alone), day 16, 2 mg oral, mean (SD), N = 8.

A value given as a limit tells only on which side of the number the result lay.

With `Cc1ncc2n1-c1ccc(Cl)cc1C(c1ccccc1F)=NC2` [midazolam], the “mean Cmax” value in data set [1] was 11.9 ng/mL. For the same compound, in data set [2] (setting [9]), the “AUC0–inf, ratio of day 16/day 1, LS mean” value is on record as 1.02. The “AUC0–t, ratio of day 16/day 1, LS mean” value in data set [2] (setting [9]) was 1.02. In data set [2] (setting [9]), the “Cmax, ratio of day 16/day 1, LS mean” value was 1.04. In addition, in data set [2] (Group A, day 1, midazolam 2 mg oral, mean (SD), N = 17), the AUCinf is reported as 35.6 (16.4) ng·h/mL. In addition, the Tmax in data set [2] (Group B (midazolam alone), day 16, 2 mg oral, median (range), N = 8) is listed as 0.5 (0.5–1.0) hr. In data set [2] (setting [10]), the “AUC0–inf, point estimate for the ratio of the least square means (day 16/day 1)” value was 0.98. The “AUC0–t, point estimate for the ratio of the least square means (day 16/day 1)” value in data set [2] (setting [10]) was 0.98. For the same compound, in data set [2] (Group B (midazolam alone), period effect, n = 8, 90% CI 0.82 to 1.33), the “Cmax, point estimate for the ratio of the least square means (day 16/day 1)” value is reported as 1.05. Besides, the AUC(0-t) (in general, the area under the concentration-time curve up to a stated or last time point) in data set [2] (oral) is 31 ng·h/mL; in data set [2] (po, 2 mg), 30.4 ng·h/mL. The results for the AUC(0-inf) in data set [2] (setting [11]) and in data set [2] (setting [12]) were 31 ng·h/mL and 29.3 ng·h/mL, respectively. Moreover, the Cmax (usually the maximum level reached in the sampled fluid or tissue) was determined as 11.3 ng/mL in data set [2] (setting [11]) and 10.9 ng/mL in data set [2] (setting [12]). For the same compound, the half-life (commonly the time needed for the level to fall by half in the phase considered) in data set [2] (po, 2 mg, day 1, 2 mg oral, mean (SD), N = 8) was 6.2 h; in data set [2] (po, 2 mg, day 16, 2 mg oral, mean (SD), N = 8), 6.22 h. Also, the somnolence incidence in data set [3] (Group A, day 1 (prior to administration of denosumab), 7 of 19 subjects) is recorded as 37%; in data set [3] (Group B, day 1, 2 of 8 subjects), 25%; in data set [3] (day 16 (after the second midazolam dose)) it was “no subjects”; in data set [3] (days 2 to 15), “no subjects”. The “changes in clinical laboratory values from baseline” value in data set [3] (screening to day 17) is given as “unremarkable”. For the same compound, the “deaths, withdrawal due to adverse events, serious adverse events” value in data set [3] (whole study) was “No deaths, withdrawal due to adverse events, or serious adverse events”.
Regarding `C[C@@H]1CCN(C(=O)CC#N)C[C@@H]1N(C)c1ncnc2[nH]ccc12` [tofacitinib], in data set [4], the “effects on CYP3A4 activity (midazolam pharmacokinetics)” value is given as “lack of effects”.
In the case of “denosumab: fully human monoclonal immunoglobulin G2 (IgG2) that binds to and neutralizes RANKL activity”, the “serum denosumab concentration, mean (SD)” value in data set [5] is 5790 (1800) ng/mL. Moreover, the “sCTX concentrations on day 16 lower than those on day 2, on average” value in data set [6] is ~81%. Moreover, the “time by which maximal pharmacodynamic effects are observed” value in data set [7] is reported as ≤ 1 week. Also, in data set [8], the “effect on CYP3A4 activity (based on midazolam pharmacokinetics)” value is “no effect”.
